CHRM4 PAM = human M4 muscarinic receptor positive allosteric modulators, primary screen, CHO-K1 cells, Fluo-8 calcium fluorescence; CHO-K1 hM4/Gqi5, ACh EC20; 0% = ACh EC20, 100% = maximal ACh; Muscarinic acetylcholine receptor M4 (Homo sapiens), P08173; 0.4% of 360,000 active; activation, % at 3 µM;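 active means activation above its plate's cutoff, the mean activation of sample wells plus 3 SD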
M5 ag = human M5 muscarinic receptor agonists, primary screen, CHO-K1 cells, Fluo-8 calcium fluorescence | Muscarinic acetylcholine receptor M5 (Homo sapiens), P08912 | CHO-K1 hM5 cells; 0% DMSO wells, 100% maximal acetylcholine response | activation, % at 3 µM | 0.19% of 360,000 active;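 active means activation above the run's mean over test compounds plus 3 SD, cut at about 23% in these data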;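 further: signal is peak over basal fluorescence ratio across the kinetic read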
Target sequence (P08912 whole entry, looked up): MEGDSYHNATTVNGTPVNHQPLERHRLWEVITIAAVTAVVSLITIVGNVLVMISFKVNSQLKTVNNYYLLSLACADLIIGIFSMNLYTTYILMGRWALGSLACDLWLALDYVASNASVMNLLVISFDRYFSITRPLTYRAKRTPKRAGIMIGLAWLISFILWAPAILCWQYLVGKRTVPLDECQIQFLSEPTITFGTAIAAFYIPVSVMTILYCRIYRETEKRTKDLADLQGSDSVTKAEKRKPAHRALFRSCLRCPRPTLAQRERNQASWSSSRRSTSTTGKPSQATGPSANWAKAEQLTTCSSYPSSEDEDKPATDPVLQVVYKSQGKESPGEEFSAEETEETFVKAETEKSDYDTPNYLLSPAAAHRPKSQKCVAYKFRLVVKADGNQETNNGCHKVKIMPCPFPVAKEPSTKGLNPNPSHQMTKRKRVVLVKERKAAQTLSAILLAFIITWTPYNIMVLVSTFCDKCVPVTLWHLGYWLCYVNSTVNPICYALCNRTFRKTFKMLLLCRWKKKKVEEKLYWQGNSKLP
CHRM4 agonist = human M4 muscarinic receptor agonists, primary screen, CHO-K1 cells, Fluo-8 calcium fluorescence; 0.14% of 360,000 active; CHO-K1 hM4/Gqi5; vehicle 0%, full acetylcholine response 100%; activation, % at 3 µM; AID 624127, 2012;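 active means activation above the run mean over all test wells plus 3 SD, cut at about 32% in these data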;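 further: peak over basal fluorescence ratio per well then scaled between controls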
M4 antag = human M4 muscarinic receptor antagonists, primary screen, CHO cells, Fluo-8 calcium fluorescence | CHO-hM4 cells, ACh EC80 | AID 624125, 2012 | inhibition, % at 3 µM | Muscarinic acetylcholine receptor M4 (Homo sapiens), P08173 | 0.73% of 360,000 active;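 active means inhibition above its plate's cutoff, the mean inhibition of sample wells plus 3 SD, cut at about 27% in these data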
M5 antag = human M5 muscarinic receptor antagonists, primary screen, CHO cells, Fluo-8 calcium fluorescence | CHO-hM5 cells, ACh EC80 | inhibition, % at 3 µM | AID 624040, 2012 | Muscarinic acetylcholine receptor M5 (Homo sapiens), P08912 | 0.59% of 360,000 active;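 active means inhibition above a per-plate cutoff, the mean of that plate's test compounds plus 3 SD, cut at about 27% in these data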
M5 PAM = human M5 muscarinic receptor positive allosteric modulators, primary screen, CHO-K1 cells, Fluo-8 calcium fluorescence | Muscarinic acetylcholine receptor M5 (Homo sapiens), P08912 | CHO-K1 hM5, ACh EC20 PAM; 0% = ACh EC20, 100% = ACh EC100 | activation, % at 3 µM | 0.3% of 360,000 active | AID 624038, 2012;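 active means activation above the run cutoff, the mean activation of all test compounds plus 3 SD, cut at about 18% in these data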
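Probe or stimulus: acetylcholine, EC20 level; Assay system: human M5 receptor in CHO-K1 cells; Schedule: compound preincubation 140 s before EC20 acetylcholine addition; Technique: intracellular calcium via Fluo-8 fluorescence; Dosing: single-point, 3 µM nominal; Read-out basis: percent activation from peak-over-basal fluorescence ratio, scaled EC20-to-EC100 acetylcholine; Repeats: one well per compound, no replicates.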
Large screens that a line does not name were inactive. An excerpt weighted towards active compounds, which were near 1.8% of everything screened.

CN(C)CC/C=C1/c2ccccc2COc2ccc(CC(=O)O)cc21	none
Oc1ccc(Cl)cc1Cc1cc(Cl)ccc1O	M4 antag 27
Cc1sc2ncnc(NCC(O)c3ccc([N+](=O)[O-])cc3)c2c1C (stereo not given)	M5 antag 36
O=[N+]([O-])c1ccc(N2CCN(C(=S)Nc3ccc(F)cc3)CC2)cc1	none
CC(=O)Nc1ccc(NC(=O)CSc2nc3[nH]ncc3c(=O)n2-c2ccccc2)cc1	CHRM4 PAM 20.3
CCOC(=O)N1CCN(C(=O)CCNS(=O)(=O)c2ccc(C)c(C)c2)CC1	none
CN(C)S(=O)(=O)c1ccc2c(c1)c(=O)c(C(=O)N1CCN(c3ccccn3)CC1)cn2C	none
COc1ccc(Nc2ncc(C(=O)N3CCC(C(N)=O)CC3)c3ccccc23)cc1	none
O=C(Nc1ccccc1C(=O)O)c1cc(S(=O)(=O)Nc2ccccc2)ccc1Cl	CHRM4 PAM 16
Cc1ccc(N2CC(O)(c3cccs3)[N+]3=C2CCCC3)cc1 (stereo not given)	M4 antag 40, M5 antag 42
c1ccc(-c2noc(-c3cccc4ccccc34)n2)cc1	CHRM4 PAM 16
COc1cc2c(cc1OC)CN(C(=O)c1ccc(S(=O)(=O)N3CCCCC3)cc1)CC2	none
Nc1c(C(=O)NCc2ccccc2)nnn1Cc1ccccc1	none
CCN(CC)C(=O)COc1cccc2ccccc12	CHRM4 PAM 29.0
CCCn1c(N)c(C(=O)COC(=O)/C=C/c2ccc(OC(F)F)c(OC)c2)c(=O)[nH]c1=O	none
CC[C@@H]1[C@H]2CCCC(=O)N3CC[C@@H](C[C@@H]1Nc1ccccc1)[C@@H]23	none
O=C(NCc1cccnc1)OC1CC2CC1[C@H]1CCCCN1C2=O (stereo not given in full)	none
CCOC(=O)C1CCCN(C(=S)Nc2cc(C)cc(C)c2)C1 (stereo not given)	M5 ag 28
CCCCNc1c2c3c(cccc3n(C)c1=O)C(=O)c1ccccc1-2	M5 ag 140, CHRM4 agonist 176, M4 antag 77, M5 antag 71
NS(=O)(=O)c1ccc(N2N=C(c3ccccc3)CC2c2ccccc2Cl)cc1 (stereo not given)	none
COc1ccc(-c2cn(-c3ccc(C)cc3)c(=O)n2CC(=O)Nc2cccc(F)c2)cc1	M5 PAM 26
CCc1cccc(CC)c1N1C(=O)C2=C(SCCCS2)C1=O	CHRM4 agonist 34
CC(=O)c1ccc(-n2ccc(=O)cc2)cc1	none
FC(F)Oc1ccc(NC(=S)NCc2ccccc2)cc1	none
CCC(=O)Nc1cccc(-c2ccc(N3CCC(C)CC3)nn2)c1	M5 PAM 20
Cn1c(=O)c2[nH]c(-c3cccnc3)nc2n(C)c1=O	CHRM4 PAM 31
COc1ccc(/C=N\NC(=O)c2ccc([N+](=O)[O-])cc2)cc1COc1c(F)c(F)cc(F)c1F	M5 antag 27
CN(C(=O)COc1ccccc1C(=O)NCCOc1ccccc1)c1ccccc1	M4 antag 60, M5 antag 43
O=C(CCNS(=O)(=O)c1ccccc1)NNC(=O)COc1ccccc1F	none
CC1(c2ccc(Cl)cc2)NC(=O)N(CC(=O)N2CCc3ccccc32)C1=O (stereo not given)	M5 ag 40, CHRM4 agonist 38
CN(C)c1ccc(NC(=O)Nc2ccc3c(c2)c(=O)n(C)n3Cc2ccc(Cl)cc2)cc1	none
O=C(c1ccccc1F)N1CCC2CC1c1cc(N3CCCCC3)ccc12 (stereo not given)	none
COc1cc(CCC(=O)Nc2ccc(C)c(S(=O)(=O)N3CCCCCC3)c2)cc(OC)c1OC	none
Nc1ccc2nc(CCc3ccccc3)[nH]c2c1	none
N/C(=N\NC(=O)c1cccc(F)c1)c1cc2ccccc2oc1=O	CHRM4 PAM 28
NC(=O)CC(NC(=O)Cc1cccc2ccccc12)c1ccc(NC2CC3CCC2C3)c([N+](=O)[O-])c1 (stereo not given)	M5 PAM 19.2
Cc1oc2c(c(=O)c1C)C(=O)CC(c1ccccc1)C2 (stereo not given)	M5 antag 43
CN1CCN(C2=CC3=CC(=C(C#N)C#N)CCC3CC2)CC1 (stereo not given)	M5 ag 492, CHRM4 agonist 538, M4 antag 71, M5 antag 72
CCN(CC)S(=O)(=O)c1ccc(N2CCOCC2)c(NC(=O)c2[nH]c(C)c(C(C)=O)c2C)c1	CHRM4 PAM 28.9
CC(C)(C)OC(=O)N1CCN(C(=O)c2[nH]cnc2C(=O)Nc2nccs2)CC1	none
CN(C)C(=O)COc1ccc2c3c(c(=O)oc2c1)CCCC3	none
CCCc1c(C(=O)N/N=C/c2ccc(OCc3ccc(F)cc3)cc2)nnn1-c1nonc1N	none
O=C1C[C@@H](c2ccc(O)cc2)Oc2cc(O)cc(O)c21	none
COc1ccc(N2C(=O)CC(Cc3ccccc3)C2=O)cc1 (stereo not given)	none
O=C(O)C1CCCN1S(=O)(=O)c1cccc(S(=O)(=O)N2CCCC2C(=O)O)c1 (stereo not given)	M4 antag 32
CC1CCC(C(C)C)C(OCC[N+](C)(C)C)C1 (stereo not given)	M4 antag 99, M5 antag 99
CSC(=S)N/N=C/c1ccc(Br)cc1	CHRM4 PAM 23
CCCN(C#N)c1nc(NCC)nc(NC(C)C)n1	M5 antag 53
COc1cccc(CNC(=O)[C@@H]2CCCN2)c1	none
C[C@H](CO)N1C[C@H](C)[C@H](CN(C)C(=O)NC2CCCCC2)Oc2ncc(Br)cc2C1=O	none
CCOC(=O)C1CCCN(C(=S)Nc2ccc(S(=O)(=O)N3CCOCC3)cc2)C1 (stereo not given)	M5 ag 42
O=C(O)c1ccc(CNCc2ccccc2Cl)cc1	none
CN(Cc1ccon1)C(=O)c1ccc2nc(Cc3cccc(Cl)c3)oc2c1	M5 PAM 19
CCOC(=O)c1[nH]c(=O)[nH]c1CNc1ccccc1C#N	none

Screening data deposited in PubChem by The Scripps Research Institute Molecular Screening Center.
